Arrestin-AP2 inh = human beta-arrestin and AP2 interaction inhibition; FITC-arrestin peptide / GST-AP2 beads, flow cytometry; AP2 beta2 appendage carries R879A mutation; 340,000 tested, 0.31% active; AID 504490; inhibition, % at 10 µM;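 active means inhibition above a set limit, near 3 SD of compounds lacking own fluorescence, cut at about 54% in these data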
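System: GST-tagged AP2 beta2-adaptin appendage (R879A) on 4 µm glutathione beads / Reagent: FITC-arrestin peptide, 50 nM / Detection: HyperCyt-sampled flow cytometry, FL1 channel, ex 488/em 535 nm / Timing: 12 min plus 1 h, RT / Buffer or medium: PBS plus Tween 20 (0.05%) and BSA (0.1%)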
GSK3beta inhib = blocks human GSK3beta kinase activity. 300,000 tested, 0.038% active. GST-GSK3beta kinase, ADP-Glo luminescence, 60 min; active compounds read low. activity score (negative = inhibition), % at 10 µM. P49841;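 active means more than half of replicate wells score below -50%, meaning over 50% inhibition versus plate controls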
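Test system: GST-tagged human GSK3beta kinase, cell-free; evaluation: activity score scaled between in-plate DMSO and GW8510 controls; measured by: ADP-Glo luminescence; incubation: 60 min reaction, RT; benchmarks: DMSO and 20 µM GW8510; reagent: peptide substrate plus 25 µM ATP (final); medium: Tris/MgCl2 kinase buffer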
STK33 inh = inhibitors of human STK33 kinase | Q9BYT3 | purified STK33, MBP phosphorylation, ADP-Glo luminescence | inhibition, % at 10 µM | 320,000 tested, 0.073% active | AID 2661;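 active means inhibition at or above 25%, using the most active replicate where run in duplicate; inactive means inhibition below 25%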
Target sequence (Q9BYT3 whole entry, looked up): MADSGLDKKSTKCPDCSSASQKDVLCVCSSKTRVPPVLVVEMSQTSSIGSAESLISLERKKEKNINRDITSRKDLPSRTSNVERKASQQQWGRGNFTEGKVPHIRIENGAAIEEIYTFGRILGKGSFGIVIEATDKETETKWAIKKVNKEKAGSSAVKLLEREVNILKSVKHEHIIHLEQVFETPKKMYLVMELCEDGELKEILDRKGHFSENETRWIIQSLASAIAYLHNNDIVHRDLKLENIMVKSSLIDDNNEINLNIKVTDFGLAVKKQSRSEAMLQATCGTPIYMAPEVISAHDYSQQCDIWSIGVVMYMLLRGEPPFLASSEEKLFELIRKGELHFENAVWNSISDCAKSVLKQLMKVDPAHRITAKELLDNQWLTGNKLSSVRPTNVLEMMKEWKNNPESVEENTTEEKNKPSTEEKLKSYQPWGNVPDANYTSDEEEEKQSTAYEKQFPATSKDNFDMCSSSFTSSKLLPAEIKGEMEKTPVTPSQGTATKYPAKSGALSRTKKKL
GSK3 alpha inh = human GSK-3 alpha kinase inhibition; inhibition, % at 10 µM; 320,000 tested, 0.1% active; ADP-Glo luminescence, 60 min; AID 2650;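 active means more than half of replicates show inhibition above 20%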;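 further: GST-tagged GSK-3 alpha with peptide substrate and 25 µM ATP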
Rin1 Abl inh = blocks binding of human Rin1 to Abl; P00519+Q13671; TR-FRET Rin1/Abl binding, biochemical; inhibition, % at 7.35 µM; 360,000 tested, 0.4% active; AID 588664; in the data active means inhibition above about 5%, passing the limit was not always enough
DYRK1A inh = Dyrk1A (rat) kinase inhibition | ADP-Glo luminescence, NFATc1 peptide | inhibition, % at 12.5 µM | 310,000 tested, 0.43% active; in the data active means inhibition above about 50%
Rin1-Abl confirm = confirmation of inhibitors of human Rin1-Abl interaction. TR-FRET Rin1-Abl binding, purified proteins. shares compounds with Rin1 Abl inh. AID 602124. inhibition, % at 7.35 µM. 1,300 tested, 49% active
GFP quencher = counter-screen for Rin1-Abl inhibitors: GFP fluorescence quenchers | shares compounds with Rin1 Abl inh | 1,300 tested, 8.5% active | inhibition, % at 6.75 µM | inhibitors/quenchers counterscreen;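 further: ABL1-eGFP fusion protein alone without its partner RIN1-SBP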
GFP quench dose = quenches GFP in dose response, Rin1-Abl counter-screen | shares compounds with Rin1 Abl inh | GFP fluorescence interference/quenching counterscreen | IC50, µM | 230 tested, under 10 active | AID 602182; call rule not given here;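 further: ABL1-eGFP fusion protein alone without its RIN1 binding partner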
Of the large screens only hits and unclear results are named; the others gave an inactive call (follow-up assays come after a bar, where shown); ! = not confirmed by another sample. Only some compounds are listed: those with a hit (about 0.99% of all), similar ones and a draw of the others. Unless noted, no stated cut-off is given here; in the data, active means inhibition above about 6.5%; inactive means the rest.

COc1ccc(C2(C)NC(=O)N(CC(=O)Nc3ccc(C)cc3Br)C2=O)cc1OC (configuration not stated)	none
Cc1ccc(C)c(NC(=O)CCc2c(C)nn(-c3ccc(N4CCCCC4)nn3)c2C)c1	Rin1 Abl inh 12 | Rin1-Abl confirm inactive | GFP quencher inactive
CC1=NN(c2ccccc2)C(=O)/C1=C/c1ccc(Cl)cc1	Rin1 Abl inh 12 | Rin1-Abl confirm inactive | GFP quencher inactive
COc1ccc(C2C(C(=O)N3CCN(c4ccccn4)CC3)CCC(=O)N2c2cc(OC)c(OC)c(OC)c2)cc1 (configuration not stated)	none
O=C(Nc1ccc(S(=O)(=O)N2CCCC2)cc1)c1c(F)cccc1F	none
CN(CC(=O)Nc1cccc(C(F)(F)F)c1)C1=NS(=O)(=O)c2ccccc21	Rin1 Abl inh 9.9 (no result: GSK3beta inhib) | Rin1-Abl confirm inactive | GFP quencher inactive
COCc1cc(CN2CCCC2)c(O)c2ncccc12	Rin1 Abl inh 22 | Rin1-Abl confirm inactive | GFP quencher inactive
Cc1ccc(CNC(=O)CN(c2ccc(C)cc2)S(=O)(=O)c2c(C)n[nH]c2C)cc1	none
OCC1OC(n2cnc3c(NCc4ccccc4O)ncnc32)C(O)C1O (configuration not stated)	Rin1 Abl inh 20 (no result: GSK3beta inhib, STK33 inh, GSK3 alpha inh) | Rin1-Abl confirm 17 | GFP quencher inactive | GFP quench dose inactive
CCC(C)NS(=O)(=O)c1ccc(S(=O)(=O)N(CC(=O)Nc2ccccc2)Cc2ccco2)cc1 (configuration not stated)	Rin1 Abl inh 4.8 | Rin1-Abl confirm inactive | GFP quencher inactive
CC(Sc1nccn1C)C(=O)Nc1ccc(C(N)=O)cc1 (configuration not stated)	Rin1 Abl inh 10.1 (no result: STK33 inh, GSK3 alpha inh) | Rin1-Abl confirm inactive | GFP quencher inactive
COc1cc(/C=C(/NC(=O)c2ccccc2)C(=O)Nc2ccccc2)c([N+](=O)[O-])cc1OC	none
Cc1c(F)cccc1NS(=O)(=O)c1ccc2c(c1)c(=O)n(C)c(=O)n2C	Rin1 Abl inh 10 | Rin1-Abl confirm inactive | GFP quencher inactive
O=S(=O)(NCc1ccc(F)cc1)c1ccc(-n2cnnn2)cc1	none (no result: STK33 inh, GSK3 alpha inh)
C=CC[C@H](CC(=O)N[C@H](CO)Cc1ccccc1)C(=O)N[C@H](COC(=O)[C@@H](CC=C)CC(=O)OC(C)(C)C)Cc1c[nH]c2ccccc12	none (no result: GSK3beta inhib)
CCOc1ccc(N(CC(=O)NC2CCCCC2)C(=O)CCCC(=O)Nc2ccccn2)cc1	none
O=C1NC(Cc2ccccc2)c2nc3ccc(Br)cc3c(=O)n2-c2cc(Cl)ccc21 (configuration not stated)	none (no result: Arrestin-AP2 inh, GSK3beta inhib, Rin1 Abl inh, DYRK1A inh)
CC(=O)Oc1ccc2c(=O)c(Oc3ccccc3)coc2c1OC(C)=O	Rin1 Abl inh 5.5 | Rin1-Abl confirm inactive | GFP quencher inactive
O=C(OCCc1cc2ccccc2c(=O)o1)N1CCOCC1	Rin1 Abl inh 12 (no result: GSK3beta inhib) | Rin1-Abl confirm inactive | GFP quencher inactive
COC(=O)c1ccc(COC(=O)c2ccc(-n3cnnn3)cc2)o1	Rin1 Abl inh 22.9 | Rin1-Abl confirm 20.3 | GFP quencher inactive | GFP quench dose inactive
CC(C)(C)n1ncc2c(=O)n(Cc3cccc(Cl)c3)cnc21	Rin1 Abl inh 7.6 | Rin1-Abl confirm inactive | GFP quencher inactive
O=C(CCCC(=O)N/N=C\c1ccccn1)N/N=C\c1ccccn1	none
Clc1ccc(COc2cccc(CNCc3ccncc3)c2)cc1	none (no result: DYRK1A inh)
O=C(NCc1ccc2c(c1)OCO2)C1CC(=O)N(c2ccc(Cl)cc2)C1 (configuration not stated)	none
COCCCNc1nc2ccccc2nc1NS(=O)(=O)c1ccc(OC)cc1	none
CCC(=O)N1CCN(c2ccccc2NC(=O)c2cccs2)CC1	none
COc1ccc(CNC(=O)c2cc(S(=O)(=O)N3CCCCC3)ccc2N2CCOCC2)cc1OC	none (no result: GSK3beta inhib, STK33 inh, GSK3 alpha inh)
CCCOc1c(Br)cc(C(=O)OCc2cc(=O)n3ccsc3n2)cc1OC	none (no result: GSK3beta inhib, STK33 inh, GSK3 alpha inh)
COCCN=c1scc(-c2ccccc2)n1/N=C/c1c[nH]c2ccccc12	none
CC(Oc1cccc(Cl)c1)C(=O)Nc1ccncc1 (configuration not stated)	none
CC(C)C[C@H](NC(=O)[C@H](Cc1ccccc1)n1c(=O)[nH]c2ccccc2c1=O)C(=O)N1CCC[C@@H]1C(=O)O	none
CC(C)n1cc(CN2CCC(C(=O)Nc3cccc(-c4cscn4)c3)CC2)cn1	Rin1 Abl inh 11 (no result: STK33 inh, GSK3 alpha inh) | Rin1-Abl confirm 24 | GFP quencher inactive | GFP quench dose inactive
COc1ccc2cnn(CCOc3ccccc3)c(=O)c2c1OC	Rin1 Abl inh 14 | Rin1-Abl confirm inactive | GFP quencher inactive
COCCN(C(=O)COC(=O)c1ccc(Br)o1)c1c(N)n(Cc2ccccc2)c(=O)[nH]c1=O	none (no result: Arrestin-AP2 inh, GSK3beta inhib, STK33 inh, GSK3 alpha inh, DYRK1A inh)
CCC(C)n1c(NC(=O)c2ccccc2)c(C#N)c2nc3ccccc3nc21 (configuration not stated)	Rin1 Abl inh 14 | Rin1-Abl confirm inactive | GFP quencher inactive
C[C@@H]1O[C@@H](O[C@@H]2[C@@H](O)[C@H](OCCc3ccc(O)c(O)c3)O[C@H](CO)[C@H]2OC(=O)/C=C/c2ccc(O)c(O)c2)[C@H](O)[C@H](O)[C@H]1O	Rin1 Abl inh 31 (no result: GSK3beta inhib) | Rin1-Abl confirm 34 | GFP quencher inactive
CN1CCc2cccc3c2[C@H]1Cc1ccc(O)c(O)c1-3	Rin1 Abl inh 16! | Rin1-Abl confirm 11 | GFP quencher 11
C#CCOCCOCCOCCNc1nc(N2CCN(C(=O)CCCCCCCCCCNC(=O)[C@H](CCCCN)n3cc(CCO)nn3)CC2)nc(N2CCN(C(=O)CCCCCCCCCCNC(=O)[C@H](CCCCN)n3cc(CCO)nn3)CC2)n1	Rin1 Abl inh 19 (no result: GSK3beta inhib) | Rin1-Abl confirm 20 | GFP quencher inactive
CN(Cc1cnccn1)C(=O)C1CCC(=O)N(CCc2ccc(Cl)cc2)C1 (configuration not stated)	none
C/C=C1\NC(=O)[C@H](C)NC(=O)[C@@H](NC(=O)[C@@H](Cc2ccc(O)cc2)NC(=O)[C@@H](NC(=O)/C(C)=C/C)C(C)C)[C@@H](C)OC(=O)[C@H](CCCCc2ccc(O)cc2)NC(=O)[C@@H](CCC(=O)O)NC1=O	none (no result: GSK3beta inhib, STK33 inh, GSK3 alpha inh)
COCCCNC(=O)CC1C[C@H](C(=O)N(C(C)C)C(C)C)[C@@]2(C)c3[nH]c4ccccc4c3CCN2C1=O (some centres not stated)	none (no result: GSK3beta inhib, DYRK1A inh)
COc1ccc(C2c3c4c(n(C)c3CCN2C)CCN(C)C4c2ccc(OC)cc2)cc1 (configuration not stated)	Rin1 Abl inh 6.5 (no result: GSK3beta inhib) | Rin1-Abl confirm inactive | GFP quencher inactive
Cc1ccc(C(=O)NC2(O)C(=O)c3ccccc3C2=O)cc1C	Rin1 Abl inh 12 | Rin1-Abl confirm 16 | GFP quencher inactive
COc1ccccc1C(=O)N=C1NC(=O)CC2C(=O)NCCN12 (configuration not stated)	Rin1 Abl inh 8.8 | Rin1-Abl confirm inactive | GFP quencher inactive

Compound activity deposited in PubChem by several laboratories.
